Screening results: PubChem BioAssay, several laboratories
Most compounds without a hit are left out; they make up all but 3.1% or so of the library.
PREPL inhibitor – PREPL enzyme inhibitors, primary screen, biochemical, fluorescence polarization; inhibition, % at 5.96 µM; 0.68% of 320,000 active; recombinant PREPL, fluorescence polarization activity-based probe; Prolyl endopeptidase-like (Homo sapiens), Q4J6C6; in the data active means inhibition above about 43%
MEKK2 WT-MEK5 – modulators of MEK5 binding to wildtype MEKK2, primary screen, biochemical, multiplex bead flow cytometry, Alexa488-MEK5 | binding response (% of control), % at 10 µM | AID 1531, 2009 | 1.1% of 290,000 active | Alexa488-MEK5 binding to MEKK2 WT; actives lie on both sides | Mitogen-activated protein kinase kinase kinase 2 (Homo sapiens), Q9Y2U5; in the data active means binding response below about 67% or above about 130%
MEKK2mut PB1 HTS – MEK5 binding signal on mutant MEKK2 PB1, primary screen, biochemical, multiplex bead flow cytometry, Alexa488-MEK5. Alexa488-MEK5 binding to MEKK2 mutant. percent response, % at 10 µM. 0.35% of 290,000 active; in the data active means percent response above about 24%, passing the limit was not always enough
MEKK3 PB1 HTS – modulators of MEKK3-MEK5 PB1 binding, primary screen, biochemical, wildtype MEKK3, multiplex bead flow cytometry, Alexa488-MEK5; binding response (% of control), % at 10 µM; AID 1529, 2009; bead-based flow cytometry, Alexa488-MEK5 binding to MEKK3; actives lie on both sides; 0 = blocked by unlabeled MEK5, 100 = vehicle; 1.4% of 290,000 active;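 active means binding response more than 3 SD above or below the average of its plate-row segment, actives on both sides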;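 further: Alexa488 bead fluorescence after subtracting the streptavidin-only scavenger bead signal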
Apaf1 inhib – inhibitors of human Apaf-1 apoptosome, primary screen, biochemical, DEVD-Rh110 fluorescence, uHTS; Apoptotic protease-activating factor 1 (Homo sapiens), O14727; reconstituted apoptosome caspase-3 activity; inhibition, % at 20 µM; 0.71% of 330,000 active; AID 489030, 2010; active means inhibition of at least 40% at 20 µM
Target sequence (O14727 whole entry, looked up): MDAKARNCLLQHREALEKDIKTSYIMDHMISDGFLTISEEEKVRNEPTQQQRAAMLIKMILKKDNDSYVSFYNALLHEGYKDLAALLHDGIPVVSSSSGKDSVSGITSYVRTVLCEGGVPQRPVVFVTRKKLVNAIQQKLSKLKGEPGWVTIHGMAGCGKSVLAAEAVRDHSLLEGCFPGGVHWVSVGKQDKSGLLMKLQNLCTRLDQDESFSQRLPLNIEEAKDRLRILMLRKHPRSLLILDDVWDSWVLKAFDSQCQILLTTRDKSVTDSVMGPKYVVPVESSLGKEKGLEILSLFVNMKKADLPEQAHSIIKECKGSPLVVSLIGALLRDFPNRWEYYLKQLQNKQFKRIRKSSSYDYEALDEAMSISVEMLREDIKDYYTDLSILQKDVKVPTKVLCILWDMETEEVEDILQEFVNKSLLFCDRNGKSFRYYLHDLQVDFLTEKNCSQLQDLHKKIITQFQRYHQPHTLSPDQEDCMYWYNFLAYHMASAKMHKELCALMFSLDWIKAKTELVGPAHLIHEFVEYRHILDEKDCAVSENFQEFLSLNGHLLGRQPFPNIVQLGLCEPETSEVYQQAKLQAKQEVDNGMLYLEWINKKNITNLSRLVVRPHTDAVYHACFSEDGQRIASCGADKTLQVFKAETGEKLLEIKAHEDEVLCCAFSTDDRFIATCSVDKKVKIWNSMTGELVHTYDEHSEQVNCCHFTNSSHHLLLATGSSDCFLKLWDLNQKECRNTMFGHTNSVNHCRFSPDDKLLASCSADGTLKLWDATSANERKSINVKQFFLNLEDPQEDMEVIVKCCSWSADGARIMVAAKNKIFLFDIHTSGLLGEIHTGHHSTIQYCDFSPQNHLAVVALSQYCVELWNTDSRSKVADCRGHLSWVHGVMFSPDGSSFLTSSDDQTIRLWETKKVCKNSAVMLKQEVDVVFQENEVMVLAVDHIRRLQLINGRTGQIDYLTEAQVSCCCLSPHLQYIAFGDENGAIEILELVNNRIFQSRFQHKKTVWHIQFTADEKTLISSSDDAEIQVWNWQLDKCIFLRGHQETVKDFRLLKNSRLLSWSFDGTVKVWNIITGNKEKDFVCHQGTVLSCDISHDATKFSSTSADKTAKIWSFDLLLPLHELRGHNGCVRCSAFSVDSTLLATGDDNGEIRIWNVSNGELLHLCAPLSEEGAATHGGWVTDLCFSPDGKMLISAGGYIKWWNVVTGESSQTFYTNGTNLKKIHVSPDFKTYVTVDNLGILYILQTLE
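Material: reconstituted apoptosome with Apaf-1, cytochrome c, caspase-9, procaspase-3, dATP; medium: pH 7.5 Hepes buffer with CHAPS, BSA, DTT; also added: cytochrome c and DEVD-Rh110 substrate; timing: 30 min plus 50 min, RT; signal: Rh110 fluorescence intensity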
UBC13 polyUb – UBC13 polyubiquitin chain formation inhibitors, primary screen, biochemical, TR-FRET, uHTS. Ubiquitin-conjugating enzyme E2 N (Homo sapiens), P61088. inhibition, % at 20 µM. 0.47% of 330,000 active; in the data active means inhibition above about 45%, passing the limit was not always enough
MEKK2wt confirm – modulators of MEK5 binding to wildtype MEKK2, confirmation, biochemical, single concentration, multiplex bead flow cytometry | shares compounds with MEKK3 PB1 HTS | Alexa488-MEK5 binding to MEKK2 WT; actives lie on both sides | binding response (% of control), % at 10 µM | 2.4% of 5,900 active | AID 1892, 2009; in the data active means binding response below about 16% or above about 210%; inactive means in between
MEKK2mut-MEK5 – mutant MEKK2 PB1-MEK5 binding signal retest – biochemical, single concentration, multiplex bead flow cytometry, confirmation; shares compounds with MEKK3 PB1 HTS; Alexa488-MEK5 binding to MEKK2 mutant; percent response, % at 10 µM; 2% of 5,900 active; in the data active means percent response mostly above about 71%, no sharp cut-off; inactive means mostly below about 38%;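 further: higher means compound restores mutant binding toward wildtype level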
MEKK3 confirm – MEKK3 wild-type PB1 binding to MEK5, inhibitors, confirmation, biochemical, bead multiplex flow cytometry, single concentration, wildtype; shares compounds with MEKK3 PB1 HTS; Alexa488-MEK5 binding to MEKK3; stronger effect = lower value; binding response (% of control), % at 10 µM; 1.8% of 5,900 active; AID 1894, 2009;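 active means binding response below 72% of control, or above a set upper limit, though filed actives all read lower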
Large screens that a line does not name were inactive (follow-up assays come after a bar, where shown); [ ] = remark or other dose.

CC(C)(C)N=C1C([N+](=O)[O-])=CC=C2C1=NC1(CCCCC1)N2O	none
CC(C)(C)c1ccccc1OCCOCCNCc1ccccc1	none
CCC1(CC)C(=O)C2=C3C1[C@H](C(=O)OC)CC(C(=O)OC)C[C@H]3[C@H]1C(=O)N(c3ccccc3)C(=O)[C@H]1[C@H]2C (some centres undefined)	MEKK3 PB1 HTS 57[inhibitor] | MEKK2wt confirm inactive | MEKK2mut-MEK5 inactive | MEKK3 confirm inactive
CCN1C(=O)CC(N2CCOCC2)C1=O (centres undefined)	none
COc1ccccc1CNC(=O)CSc1nnc2ccc(-c3cccnc3)nn12	MEKK2mut PB1 HTS 171.0 | MEKK2wt confirm inactive | MEKK2mut-MEK5 inactive | MEKK3 confirm inactive
COc1ccc(CNCCCSc2ncccn2)cc1OC	MEKK2mut PB1 HTS 30.0 | MEKK2wt confirm inactive | MEKK2mut-MEK5 inactive | MEKK3 confirm inactive
CN(C)S(=O)(=O)c1ccc(C(=O)Nc2ccc3nc(N4CCOCC4)sc3c2)cc1	none (no result: MEKK2 WT-MEK5, MEKK2mut PB1 HTS, MEKK3 PB1 HTS)
CCc1nnc(NC(=O)Cc2ccc(Br)cc2)s1	none
O=C(Nc1ccnn1C1CCN(C(=O)CCc2ccc(F)cc2)CC1)C1CCOC1 (centres undefined)	none
COc1ccc(NC(=O)CN2CCN(c3c(C)cccc3C)CC2)cc1	none
O=C(CSc1ccc(-c2nc3ccccc3[nH]2)cn1)Nc1ccc2c(c1)OCCO2	none
CN(C)CCCN(C(=O)c1sc2ccccc2c1Cl)c1nc2c(F)cccc2s1	MEKK2 WT-MEK5 325, MEKK2mut PB1 HTS 139 | MEKK2wt confirm inactive | MEKK2mut-MEK5 inactive | MEKK3 confirm inactive
COc1ccccc1NC(=O)NC1(C)CCS(=O)(=O)C1 (centres undefined)	none (no result: PREPL inhibitor)
Cc1ccc(C(C)C)c(OCC(=O)NN=C2CCCC(=O)C2)c1	none (no result: MEKK2 WT-MEK5, MEKK2mut PB1 HTS, MEKK3 PB1 HTS)
O=C(NNC(=O)c1nc2ccccc2[nH]1)OCc1ccccc1	none (no result: MEKK2 WT-MEK5, MEKK2mut PB1 HTS, MEKK3 PB1 HTS)
O=C(c1ccc(F)cc1Cl)N(Cc1ccco1)C1CCS(=O)(=O)C1 (centres undefined)	none (no result: MEKK2 WT-MEK5, MEKK2mut PB1 HTS, MEKK3 PB1 HTS)
CCCCCOC(=O)Cn1c(=O)oc2ccccc21	none
O=C(Cn1cnc2ccccc2c1=O)Nc1nnc(SCc2ccc(Cl)cc2)s1	MEKK2 WT-MEK5 32[inhibitor], MEKK3 PB1 HTS 35[inhibitor] | MEKK2wt confirm inactive | MEKK2mut-MEK5 inactive | MEKK3 confirm inactive
O=C(CCC1CCN(Cc2ccc(Cl)cc2)CC1)NC1CC1	none
O=C(Cn1c(=O)c2cccn2c2cccnc21)NCCCN1CCN(c2ccc(F)cc2)CC1	none
CCOCCCNC(=S)Nc1cc(C)cc(C)c1	MEKK3 PB1 HTS 141.0 | MEKK2wt confirm inactive | MEKK2mut-MEK5 inactive | MEKK3 confirm inactive
Cc1cc(F)ccc1S(=O)(=O)Nc1ccccc1C(=O)Nc1ccccc1-c1nc2ccccc2[nH]1	MEKK3 PB1 HTS 134.0 | MEKK2wt confirm inactive | MEKK2mut-MEK5 inactive | MEKK3 confirm inactive
CC(=O)c1ccc(OCc2cc(C(=O)NC(C)CCn3cccn3)no2)cc1 (centres undefined)	none
CCCn1c(O)c(N=NC(=O)c2cccnc2)c2cc(Br)ccc21	none
N=C1/C(=C/c2cccn2Cc2ccc(Cl)cc2)C(=O)N=C2SC=CN12	MEKK3 PB1 HTS 129.0 | MEKK2wt confirm inactive | MEKK2mut-MEK5 inactive | MEKK3 confirm inactive
COc1ccc(S(=O)(=O)N(C)c2nc3ccccc3n3c(CC(C)C)nnc23)cc1	none
O=C1CC(c2cccc(Cl)c2)c2cc3c(cc2N1)CCC3 (centres undefined)	MEKK2 WT-MEK5 -2.0[inhibitor], MEKK3 PB1 HTS 2.0[inhibitor] | MEKK2wt confirm inactive | MEKK2mut-MEK5 inactive | MEKK3 confirm inactive
O=C(CSc1ccc2nnc(CCNC(=O)c3ccccc3)n2n1)Nc1ccc(F)cc1F	none
COc1ccccc1NC(=O)COC(=O)c1ccc2ccccc2n1	none (no result: MEKK2 WT-MEK5, MEKK2mut PB1 HTS, MEKK3 PB1 HTS)
Cc1cccc(NCC(=O)N/N=C/c2ccc(Br)cc2)c1	MEKK3 PB1 HTS 47.0[inhibitor] | MEKK2wt confirm inactive | MEKK2mut-MEK5 inactive | MEKK3 confirm inactive
Cc1ccc(CSc2nnc(-c3ccc(NS(=O)(=O)c4ccccc4)cc3)o2)cc1	MEKK2 WT-MEK5 26[inhibitor], MEKK3 PB1 HTS 21[inhibitor] | MEKK2wt confirm inactive | MEKK2mut-MEK5 inactive | MEKK3 confirm inactive
C[C@H]1C=CC(=O)O[C@H]1c1ccccc1	MEKK3 PB1 HTS 122 | MEKK2wt confirm inactive | MEKK2mut-MEK5 inactive | MEKK3 confirm inactive
Cc1ccc(NC(=O)c2ccc(NS(=O)(=O)c3c(C)noc3C)cc2)cc1C	none
O=C(COc1cccc(NC(=O)c2cccs2)c1)c1ccc(F)cc1	MEKK3 PB1 HTS 138 | MEKK2wt confirm inactive | MEKK2mut-MEK5 inactive | MEKK3 confirm inactive
CCOC(=O)Cn1c(COc2ccccc2OC)[n+](C)c2ccccc21	none (no result: MEKK2 WT-MEK5, MEKK2mut PB1 HTS, MEKK3 PB1 HTS)
CN1CCN(CCCNC(=O)c2ccc(/C=C3/Sc4ccccc4N(Cc4cccc(Cl)c4)C3=O)cc2)CC1	MEKK2 WT-MEK5 224.0, MEKK2mut PB1 HTS 65.0 (no result: PREPL inhibitor, Apaf1 inhib, UBC13 polyUb) | MEKK2wt confirm 209.0 | MEKK2mut-MEK5 73.0 | MEKK3 confirm inactive
O=C(O)COc1cccc(NC(=O)c2ccccc2)c1	none
CCN1CCc2c(C#N)c(N3CCCCC3)nc(NCc3ccccc3)c2C1	MEKK2 WT-MEK5 158 | MEKK2wt confirm inactive | MEKK2mut-MEK5 inactive | MEKK3 confirm inactive
O=C(O)c1ccc(/C=N/NC(=O)C2CC2(c2ccccc2)c2ccccc2)cc1 (centres undefined)	MEKK3 PB1 HTS 153 | MEKK2wt confirm inactive | MEKK2mut-MEK5 inactive | MEKK3 confirm inactive
CC(C)(C)[C@H]1COC(=O)CCC/C=C/C[C@H](CC(=O)NCCO)C(=O)N1	none (no result: MEKK2 WT-MEK5, MEKK2mut PB1 HTS, MEKK3 PB1 HTS)
Cc1occc1-c1nnc(SCC(=O)c2ccc(F)cc2)o1	MEKK3 PB1 HTS 48[inhibitor] | MEKK2wt confirm inactive | MEKK2mut-MEK5 inactive | MEKK3 confirm inactive
